Data set [1] is filed under the species Mus musculus. As to the kind of experiment: Immunosuppressive activity in BALB/c mouse CD19-positive B cells assessed as decrease in anti-IgM/CD40 stimulated IL-6 levels at 1 to 10 uM after 24 hrs by ELISA. It is filed as functional. In outline:
(§1)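 Purified splenic CD19+ B cells (negative selection, >98% pure) stimulated with F(ab')2 anti-IgM (10 μg/ml) plus anti-CD40 (1 μg/ml), with or without compound at 10, 3 and 1 μM, 24 h. Supernatant IL-6 and IL-10 measured by mouse ELISA kits.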
For orientation: In an ELISA, binding on a coated surface is turned into a signal by an enzyme label.

The subject of data set [2] is Splenocyte. The data set can be described thus: Immunosuppressive activity in BALB/c mouse splenocytes assessed as inhibition of concanavalin A stimulated T-cell proliferation by measuring [3H]-thymidine uptake preincubated for 48 hrs followed by concanavalin A stimulation and [3H]-thymidine addition for 8 hrs measured after 48 hrs by beta-scintillation counting analysis. It is filed as functional, cell-based. In short, it runs like this:
(§2)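 Female BALB/c splenocytes (5×10^5 cells), triplicate, with or without compound, stimulated with Con A 5 μg/ml (T cells) or LPS (E. coli 055:B5) 10 μg/ml (B cells). Culture 48 h at 37 °C, 5% CO2. Pulsed 8 h with 0.5 μCi/well [3H]thymidine, harvested to glass fiber filters, beta scintillation counted. IC50 from log(inhibitor) vs normalized response non-linear fit.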

Data set [3] is filed under the species Mus musculus. As to the kind of experiment: Immunosuppressive activity in BALB/c mouse CD4-positive T cells assessed as decrease in anti-CD3/CD28 stimulated IFN-gamma production at 1 to 10 uM after 24 hrs by ELISA. It is filed as functional. In outline: (§3)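 Purified splenic CD4+ T cells (negative selection, >98% pure) stimulated with anti-CD3 (5 μg/ml) plus anti-CD28 (2 μg/ml), with or without compound at 10, 3 and 1 μM, for 24 h. Supernatant IL-2 and IFN-γ measured by mouse ELISA kits.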

Data set [4] in a line: Immunosuppressive activity in BALB/c mouse CD19-positive B cells assessed as inhibition of anti-IgM/CD40 -induced decrease in IgD expression by measuring mean fluorescence intensity at 1 uM by allophycocyanin staining-based flow cytometric analysis (reference value: 5084). The format is functional. (In general: Flow cytometry measures light scatter and fluorescence of single cells or particles in a stream.)

Data set [5] can be described thus: Immunosuppressive activity in BALB/c mouse CD19-positive B cells assessed as inhibition of anti-IgM/CD40 -induced decrease in IgD expression by measuring mean fluorescence intensity at 3 uM by allophycocyanin staining-based flow cytometric analysis (reference value: 5084). It is filed as functional.
Data set [6] concerns Splenocyte. The data set can be described thus: Immunosuppressive activity in BALB/c mouse splenocytes assessed as inhibition of LPS-stimulated B-cell proliferation by measuring [3H]-thymidine uptake preincubated for 48 hrs followed by LPS stimulation and [3H]-thymidine addition for 8 hrs measured after 48 hrs by beta-scintillation counting analysis. The format is functional, cell-based. In short, it runs like this:
as §2

A short description of data set [7]: Immunosuppressive activity in BALB/c mouse CD4-positive T cells assessed as anti-CD3/CD28 stimulated CD25 expression at 3 uM by phycoerythrin staining-based flow cytometric analysis (reference value: 52.5%). It is filed as functional. In short, it runs like this: (§4)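 Purified splenic CD4+ T cells stimulated with anti-CD3 (5 μg/ml) plus anti-CD28 (2 μg/ml) with or without compound at 10, 3 or 1 μM. Cells washed in PBS, stained with fixable viability dye eFluor 780 for 30 min at 4 °C, Fc-blocked with anti-CD16/CD32, stained with PE-CD25. CD25+ percentage read by flow cytometry.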

Data set [8] is described as follows: Cytotoxicity against BALB/c mouse splenocytes after 48 hrs by CCK-8 assay. It is filed as cell-based, Splenocyte. In short, it runs like this: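 Fresh female BALB/c splenocytes (1×10^6 cells), RBC-depleted with ammonium chloride, cultured in triplicate in RPMI 1640/10% FBS with penicillin/streptomycin at 37 °C, 5% CO2 for 48 h with or without compound (DMSO stock diluted in medium). CCK-8 added, 6-8 h further incubation, absorbance 450 nm (570 nm calibration). CC50 from log(inhibitor) vs normalized response non-linear fit.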

A short description of data set [9]: Immunosuppressive activity in BALB/c mouse CD4-positive T cells assessed as anti-CD3/CD28 stimulated CD25 expression at 10 uM by phycoerythrin staining-based flow cytometric analysis (reference value: 52.5%). It is filed as functional. In outline: as §4
Data set [10] is described as follows: Immunosuppressive activity in BALB/c mouse CD19-positive B cells assessed as inhibition of anti-IgM/CD40 -induced decrease in IgD expression by measuring mean fluorescence intensity at 10 uM by allophycocyanin staining-based flow cytometric analysis (reference value: 5084). The format is functional.
The species named for data set [11] is Mus musculus. The data set can be described thus: Immunosuppressive activity in BALB/c mouse CD19-positive B cells assessed as inhibition of anti-IgM/CD40 stimulated cell proliferation at 1 to 10 uM after 48 hrs by [3H]-thymidine uptake assay. The format is functional. In outline:
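CD19+ B cells purified from BALB/c spleen by negative selection (purity >98%). Stimulated with F(ab')2 anti-mouse IgM (10 μg/ml) plus hamster anti-mouse CD40 (1 μg/ml), with or without compound at 10, 3 and 1 μM, 48 h. Proliferation by 0.5 μCi/well [3H]thymidine pulse.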

The species entered for data set [12] is Mus musculus. As to the kind of experiment: Immunosuppressive activity in BALB/c mouse CD4-positive T cells assessed as decrease in anti-CD3/CD28 stimulated IL-2 production at 1 to 10 uM after 24 hrs by ELISA. It is filed as functional. In outline: as §3
Data set [13] can be described thus: Immunosuppressive activity in BALB/c mouse CD4-positive T cells assessed as anti-CD3/CD28 stimulated CD25 expression at 1 uM by phycoerythrin staining-based flow cytometric analysis (reference value: 52.5%). The format is functional. In short, it runs like this:
as §4

The species entered for data set [14] is Mus musculus. The data set can be described thus: Immunosuppressive activity in BALB/c mouse CD19-positive B cells assessed as increase in anti-IgM/CD40 stimulated IL-10 levels at 1 to 10 uM after 24 hrs by ELISA. It is filed as functional. In short, it runs like this:
as §1

For data set [15], the species on record is Mus musculus. The data set can be described thus: Immunosuppressive activity in BALB/c mouse CD4-positive T cells assessed as inhibition of anti-CD3/CD28 stimulated cell proliferation at 1 to 10 uM after 48 hrs by [3H]-thymidine uptake assay. It is filed as functional. In short, it runs like this:
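CD4+ T cells isolated from BALB/c spleen by immunomagnetic negative selection (purity >98%). 4×10^5 cells/well on plate-coated anti-CD3 (5 μg/ml) plus anti-CD28 (2 μg/ml), with or without compound at 10, 3 and 1 μM, for 48 h. Proliferation read by 0.5 μCi/well [3H]thymidine pulse.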

Active and inactive are the calls of the source. The rule behind the calls is not given here. A value given as a limit tells only on which side of the number the result lay.

The values that follow come from ChEMBL document CHEMBL4382256, “Design and Synthesis of Marine Phidianidine Derivatives as Potential Immunosuppressive Agents” (J Med Chem, 2018).

The IC50 is the midpoint of a concentration-inhibition curve. One may read the CC50 as the concentration at which the toxic effect on the cells reaches its halfway point. High values mean better tolerance by the cells, low ones harm at low concentration.

For the compound `COc1cc(-c2nc(Cc3c[nH]c4ccccc34)no2)cc(OC)c1OC`, the result in data set [1], in data set [3], in data set [11], in data set [12] and in data set [14] was Active. Further, the IC50 in data set [2] came out at 11 µM; in data set [6] it was 3.1 µM. The Flu intensity in data set [4] was 5640; in [5] it was 6134; in data set [10] it was 6814. Besides, the Activity amounted to 48.6% in data set [7], 22% in [9] and 50.3% in data set [13]. Besides, the CC50 at 48 h in data set [8] is over 50 µM. Besides, in [15], the inhibition entry is “Active”.

For `COc1cc(-c2noc(-c3ccc(N)cc3)n2)cc(OC)c1OC`, the outcome in [1], in [3], in data set [11], in data set [12] and in [14] was Active. For the same compound, the IC50 was 0.8 µM in [2] and 1.7 µM in data set [6]. In addition, the Flu intensity stood at 5281 in data set [4], 6866 in [5] and 6995 in data set [10]. The Activity in data set [7] is 38.3%; in data set [9] it was 19%; in data set [13], 52.2%. In addition, the CC50 at 48 h in [8] was over 50 µM. In data set [15], the inhibition result was “Active”.
